# From the M2OR odorant receptor database
# Key:
# Conditions in all cases: stereoisomer not certain
# UniProt Q8VGC6 = biological target: T1, UniProt Q8VGC6
# T1 sequence (whole entry): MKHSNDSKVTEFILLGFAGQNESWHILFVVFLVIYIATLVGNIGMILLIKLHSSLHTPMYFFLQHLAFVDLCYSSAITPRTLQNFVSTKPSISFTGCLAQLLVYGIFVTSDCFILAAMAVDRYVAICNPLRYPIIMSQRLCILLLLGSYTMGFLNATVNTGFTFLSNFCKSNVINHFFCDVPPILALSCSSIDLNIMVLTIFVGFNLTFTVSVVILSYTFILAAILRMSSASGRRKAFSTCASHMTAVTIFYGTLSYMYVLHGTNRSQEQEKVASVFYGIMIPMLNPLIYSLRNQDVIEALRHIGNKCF
# In short: (§1)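 Each entry records the cell line, G-protein, co-transfected protein and tags used. Methods varied with the source, often transient luciferase assays in mammalian cell lines. A receptor–molecule pair is called responsive (active) if the original authors judged its signal statistically different from baseline and non-responsive (inactive) otherwise.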
# UniProt Q8VGD7 = biological target: T2, UniProt Q8VGD7
# T2 sequence (whole entry): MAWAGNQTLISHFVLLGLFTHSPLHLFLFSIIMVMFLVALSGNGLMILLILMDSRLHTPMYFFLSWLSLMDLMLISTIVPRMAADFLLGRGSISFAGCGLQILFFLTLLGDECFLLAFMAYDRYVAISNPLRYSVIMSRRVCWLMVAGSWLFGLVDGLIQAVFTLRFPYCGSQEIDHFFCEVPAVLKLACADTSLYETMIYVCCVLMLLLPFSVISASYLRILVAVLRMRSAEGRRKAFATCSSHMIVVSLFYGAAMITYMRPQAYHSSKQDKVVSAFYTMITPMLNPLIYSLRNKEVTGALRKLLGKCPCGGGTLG
# In short: as §1
# UniProt Q8VGH1 = biological target: T3, UniProt Q8VGH1
# T3 sequence (whole entry): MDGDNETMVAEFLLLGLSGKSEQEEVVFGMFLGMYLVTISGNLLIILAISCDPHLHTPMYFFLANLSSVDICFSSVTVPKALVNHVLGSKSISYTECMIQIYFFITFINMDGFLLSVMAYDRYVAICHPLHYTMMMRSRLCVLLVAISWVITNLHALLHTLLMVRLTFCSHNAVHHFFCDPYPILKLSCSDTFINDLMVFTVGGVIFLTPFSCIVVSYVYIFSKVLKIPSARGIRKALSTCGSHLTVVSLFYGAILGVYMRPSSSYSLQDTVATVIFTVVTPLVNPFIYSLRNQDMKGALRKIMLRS
# In short: as §1
# UniProt Q8VGJ1 = biological target: T4, UniProt Q8VGJ1
# T4 sequence (whole entry): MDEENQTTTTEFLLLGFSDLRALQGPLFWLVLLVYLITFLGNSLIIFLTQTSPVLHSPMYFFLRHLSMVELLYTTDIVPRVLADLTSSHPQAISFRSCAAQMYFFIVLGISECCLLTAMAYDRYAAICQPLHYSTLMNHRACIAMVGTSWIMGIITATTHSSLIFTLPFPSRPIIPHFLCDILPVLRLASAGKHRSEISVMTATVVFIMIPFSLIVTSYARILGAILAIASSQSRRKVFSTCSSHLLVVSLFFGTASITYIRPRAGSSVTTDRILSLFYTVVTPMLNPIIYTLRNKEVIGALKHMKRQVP
# In short: as §1
# UniProt Q8VGJ3 = biological target: T5, UniProt Q8VGJ3
# T5 sequence (whole entry): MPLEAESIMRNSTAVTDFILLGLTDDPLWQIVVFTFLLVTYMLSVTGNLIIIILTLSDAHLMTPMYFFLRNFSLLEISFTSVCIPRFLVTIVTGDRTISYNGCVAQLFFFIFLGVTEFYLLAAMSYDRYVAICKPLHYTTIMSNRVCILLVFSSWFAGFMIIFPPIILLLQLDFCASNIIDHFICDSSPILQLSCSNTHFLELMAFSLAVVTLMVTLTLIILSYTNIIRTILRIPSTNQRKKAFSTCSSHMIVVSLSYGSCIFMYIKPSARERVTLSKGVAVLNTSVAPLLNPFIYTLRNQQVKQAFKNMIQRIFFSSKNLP
# In short: as §1
# UniProt Q8VGJ5 = biological target: T6, UniProt Q8VGJ5
# T6 sequence (whole entry): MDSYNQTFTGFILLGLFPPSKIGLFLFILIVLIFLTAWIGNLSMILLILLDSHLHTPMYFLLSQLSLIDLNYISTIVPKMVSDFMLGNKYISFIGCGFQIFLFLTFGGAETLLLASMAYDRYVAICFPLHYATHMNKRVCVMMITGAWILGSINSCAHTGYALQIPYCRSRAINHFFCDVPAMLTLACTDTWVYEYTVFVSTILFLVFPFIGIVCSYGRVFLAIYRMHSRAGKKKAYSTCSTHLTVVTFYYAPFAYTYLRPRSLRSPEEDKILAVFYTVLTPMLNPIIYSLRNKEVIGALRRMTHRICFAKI
# In short: as §1
# UniProt Q8VGL0 = biological target: T7, UniProt Q8VGL0
# T7 sequence (whole entry): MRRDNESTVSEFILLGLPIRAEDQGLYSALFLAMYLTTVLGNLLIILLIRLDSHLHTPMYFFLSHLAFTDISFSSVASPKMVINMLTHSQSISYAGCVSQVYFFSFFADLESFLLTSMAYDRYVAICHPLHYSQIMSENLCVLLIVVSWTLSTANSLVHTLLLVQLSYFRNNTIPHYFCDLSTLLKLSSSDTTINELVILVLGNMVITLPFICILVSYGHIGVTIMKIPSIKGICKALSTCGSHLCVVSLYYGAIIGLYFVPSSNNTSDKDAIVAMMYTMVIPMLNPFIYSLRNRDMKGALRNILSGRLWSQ
# In short: as §1
# UniProt Q8VGL7 = biological target: T8, UniProt Q8VGL7
# T8 sequence (whole entry): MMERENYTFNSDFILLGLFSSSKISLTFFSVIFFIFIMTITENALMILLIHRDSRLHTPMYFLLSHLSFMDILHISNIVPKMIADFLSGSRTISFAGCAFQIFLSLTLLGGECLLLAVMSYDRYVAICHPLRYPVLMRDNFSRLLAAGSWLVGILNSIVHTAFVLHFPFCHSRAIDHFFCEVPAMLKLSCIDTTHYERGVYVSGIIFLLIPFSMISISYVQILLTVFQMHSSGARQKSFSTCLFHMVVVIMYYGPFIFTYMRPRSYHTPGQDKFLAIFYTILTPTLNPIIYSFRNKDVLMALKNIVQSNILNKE
# In short: as §1
# UniProt Q8VGM2 = biological target: T9, UniProt Q8VGM2
# T9 sequence (whole entry): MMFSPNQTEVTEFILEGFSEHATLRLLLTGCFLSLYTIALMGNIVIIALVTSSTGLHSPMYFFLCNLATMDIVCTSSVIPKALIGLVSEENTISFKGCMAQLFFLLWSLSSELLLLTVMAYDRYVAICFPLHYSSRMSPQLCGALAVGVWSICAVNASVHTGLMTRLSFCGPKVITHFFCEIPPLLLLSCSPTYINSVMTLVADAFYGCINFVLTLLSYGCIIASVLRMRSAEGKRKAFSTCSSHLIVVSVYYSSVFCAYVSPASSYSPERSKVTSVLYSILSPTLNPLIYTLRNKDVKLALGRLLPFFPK
# In short: as §1
# UniProt Q8VGP6 = biological target: T10, UniProt Q8VGP6
# T10 sequence (whole entry): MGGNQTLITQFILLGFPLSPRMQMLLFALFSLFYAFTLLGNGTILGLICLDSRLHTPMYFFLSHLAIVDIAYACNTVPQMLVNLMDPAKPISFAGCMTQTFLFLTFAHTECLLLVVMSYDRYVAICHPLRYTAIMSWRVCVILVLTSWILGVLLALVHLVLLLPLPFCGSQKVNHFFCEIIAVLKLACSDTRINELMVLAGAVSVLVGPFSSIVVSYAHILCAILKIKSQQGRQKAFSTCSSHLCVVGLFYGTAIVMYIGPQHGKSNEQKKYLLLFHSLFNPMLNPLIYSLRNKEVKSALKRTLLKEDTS
# In short: as §1
# UniProt Q8VGQ3 = biological target: T11, UniProt Q8VGQ3
# T11 sequence (whole entry): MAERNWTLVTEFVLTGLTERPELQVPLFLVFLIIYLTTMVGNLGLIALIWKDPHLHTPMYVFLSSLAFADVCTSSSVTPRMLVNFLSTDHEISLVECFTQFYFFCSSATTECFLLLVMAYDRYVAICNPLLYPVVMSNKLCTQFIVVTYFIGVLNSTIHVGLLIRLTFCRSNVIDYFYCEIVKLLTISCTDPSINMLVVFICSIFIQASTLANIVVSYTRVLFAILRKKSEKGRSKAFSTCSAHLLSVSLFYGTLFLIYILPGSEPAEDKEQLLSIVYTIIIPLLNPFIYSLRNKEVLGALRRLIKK
# In short: as §1
# UniProt Q8VGT4 = biological target: T12, UniProt Q8VGT4
# T12 sequence (whole entry): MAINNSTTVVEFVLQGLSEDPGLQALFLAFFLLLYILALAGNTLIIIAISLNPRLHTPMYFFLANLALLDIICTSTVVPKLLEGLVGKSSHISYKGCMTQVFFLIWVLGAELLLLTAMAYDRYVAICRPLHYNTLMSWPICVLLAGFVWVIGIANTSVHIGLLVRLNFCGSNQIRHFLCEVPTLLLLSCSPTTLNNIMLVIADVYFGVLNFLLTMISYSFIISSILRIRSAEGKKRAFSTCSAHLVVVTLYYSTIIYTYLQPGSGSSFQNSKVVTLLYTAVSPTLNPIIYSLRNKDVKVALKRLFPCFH
# In short: as §1
# UniProt Q8VGU3 = biological target: T13, UniProt Q8VGU3
# T13 sequence (whole entry): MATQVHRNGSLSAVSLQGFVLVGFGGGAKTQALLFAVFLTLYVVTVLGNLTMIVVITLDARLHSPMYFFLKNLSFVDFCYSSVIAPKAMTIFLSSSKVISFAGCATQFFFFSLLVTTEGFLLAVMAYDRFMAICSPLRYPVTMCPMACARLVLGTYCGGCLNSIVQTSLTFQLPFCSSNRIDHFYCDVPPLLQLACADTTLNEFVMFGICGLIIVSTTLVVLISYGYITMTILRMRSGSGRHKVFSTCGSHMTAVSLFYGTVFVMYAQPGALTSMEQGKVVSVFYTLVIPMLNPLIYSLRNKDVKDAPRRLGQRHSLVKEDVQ
# In short: as §1
# UniProt Q8VGV1 = biological target: T14, UniProt Q8VGV1
# T14 sequence (whole entry): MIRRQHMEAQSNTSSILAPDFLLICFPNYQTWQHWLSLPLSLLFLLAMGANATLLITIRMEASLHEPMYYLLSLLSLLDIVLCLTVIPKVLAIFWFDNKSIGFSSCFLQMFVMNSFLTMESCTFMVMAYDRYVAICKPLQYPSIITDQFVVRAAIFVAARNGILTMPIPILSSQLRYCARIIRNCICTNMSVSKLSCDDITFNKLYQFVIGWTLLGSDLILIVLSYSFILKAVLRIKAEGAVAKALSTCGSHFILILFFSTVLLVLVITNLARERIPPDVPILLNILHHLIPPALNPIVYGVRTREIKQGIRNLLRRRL
# In short: as §1
# UniProt Q8VGV7 = biological target: T15, UniProt Q8VGV7
# T15 sequence (whole entry): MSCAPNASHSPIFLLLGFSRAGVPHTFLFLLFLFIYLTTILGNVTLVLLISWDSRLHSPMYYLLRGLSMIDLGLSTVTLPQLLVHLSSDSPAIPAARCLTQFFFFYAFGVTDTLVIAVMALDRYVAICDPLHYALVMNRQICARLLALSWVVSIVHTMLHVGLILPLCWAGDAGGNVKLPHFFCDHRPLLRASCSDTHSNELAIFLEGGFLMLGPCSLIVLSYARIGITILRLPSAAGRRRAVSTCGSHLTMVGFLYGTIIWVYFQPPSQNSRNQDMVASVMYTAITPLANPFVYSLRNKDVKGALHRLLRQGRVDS
# In short: as §1
# UniProt Q8VGX3 = biological target: T16, UniProt Q8VGX3
# T16 sequence (whole entry): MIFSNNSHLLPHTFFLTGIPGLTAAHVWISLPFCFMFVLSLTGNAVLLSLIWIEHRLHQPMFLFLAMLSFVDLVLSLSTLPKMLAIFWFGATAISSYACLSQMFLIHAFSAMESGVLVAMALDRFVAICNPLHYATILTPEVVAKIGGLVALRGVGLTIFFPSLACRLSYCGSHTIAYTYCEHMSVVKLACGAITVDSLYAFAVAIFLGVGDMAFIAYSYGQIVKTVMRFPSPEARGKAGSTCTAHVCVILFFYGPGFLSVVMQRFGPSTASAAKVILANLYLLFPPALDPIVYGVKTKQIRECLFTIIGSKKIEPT
# In short: as §1
# UniProt Q8VGX5 = biological target: T17, UniProt Q8VGX5
# T17 sequence (whole entry): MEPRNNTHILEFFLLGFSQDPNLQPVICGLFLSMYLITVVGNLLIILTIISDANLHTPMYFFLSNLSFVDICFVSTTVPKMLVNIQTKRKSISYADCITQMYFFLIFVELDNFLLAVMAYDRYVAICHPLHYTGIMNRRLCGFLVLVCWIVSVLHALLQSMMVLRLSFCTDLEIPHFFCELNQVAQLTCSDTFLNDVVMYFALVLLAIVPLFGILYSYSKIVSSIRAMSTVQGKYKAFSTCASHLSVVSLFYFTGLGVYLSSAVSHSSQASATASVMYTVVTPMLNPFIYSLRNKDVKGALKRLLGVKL
# In short: as §1
Compound,odorant receptor agonist call (UniProt Q8VGC6),odorant receptor agonist call (UniProt Q8VGD7),odorant receptor agonist call (UniProt Q8VGH1),odorant receptor agonist call (UniProt Q8VGJ1),odorant receptor agonist call (UniProt Q8VGJ3),odorant receptor agonist call (UniProt Q8VGJ5),odorant receptor agonist call (UniProt Q8VGL0),odorant receptor agonist call (UniProt Q8VGL7),odorant receptor agonist call (UniProt Q8VGM2),odorant receptor agonist call (UniProt Q8VGP6),odorant receptor agonist call (UniProt Q8VGQ3),odorant receptor agonist call (UniProt Q8VGT4),odorant receptor agonist call (UniProt Q8VGU3),odorant receptor agonist call (UniProt Q8VGV1),odorant receptor agonist call (UniProt Q8VGV7),odorant receptor agonist call (UniProt Q8VGX3),odorant receptor agonist call (UniProt Q8VGX5)
CCCCCCCCCCO,active,inactive,inactive,inactive,inactive,inactive,inactive,inactive,inactive,active,inactive,inactive,inactive,inactive,inactive,inactive,inactive
CCOC(=O)CC(C)C,inactive,–,–,–,inactive,–,inactive,–,–,–,–,–,inactive,–,inactive,inactive,inactive
CCC(=O)O,inactive,inactive,inactive,inactive,inactive,inactive,inactive,inactive,inactive,inactive,inactive,inactive,inactive,inactive,inactive,inactive,inactive
CCCCCC=O,inactive,inactive,inactive,inactive,inactive,inactive,inactive,inactive,inactive,inactive,inactive,inactive,inactive,inactive,inactive,inactive,inactive
O=C([O-])CCCCCCC(=O)[O-].[H+].[H+],inactive,–,–,–,inactive,–,inactive,–,–,–,–,–,inactive,–,inactive,inactive,inactive
